ChEMBL document CHEMBL4814060, “Design, synthesis and biological evaluation of novel pleuromutilin derivatives as potent anti-MRSA agents targeting the 50S ribosome” (Bioorg Med Chem, 2021)
Values after ≈ are worked out from the molar mass of the structure shown.

Columns and labels:
Staphylococcus aureus [1] = assay: Antibacterial activity against methicillin-resistant Staphylococcus aureus ATCC 43300 assessed as inhibition of visible growth incubated for 24 hrs by CLSI protocol based broth microdilution method; assay type: functional
[2] = target: T1, Bacterial 70S ribosome (Bacteria) (UniProt P0A7V0+P60723+P0AG67+P0A7R5+P0A7R9+P0A7S3+P0A7S9+P0AG59+P0ADZ4+P0A7T3+P0AG63+P0A7T7+P0A7U3+P0A7U7+P68679+P0A7V3+P0A7V8+P0A7W1+P02358+P02359+P0A7W7+P0A7X3+P0A7J3+P0A7J7+P0AA10+P0ADY3+P02413+P0ADY7+P0AG44+P0C018+P0A7K6+P0A7L0+P0A7L3+P0AG48+P61175+P0ADZ0+P60624+P68919+P0A7L8+P0A7M2+P0A7M6+P60422+P0AG51+P0A7N1+P0A7M9+P0A7N4+P0A7N9+P0A7P5+P0A7Q1+Q2EEQ2+P0A7Q6+P60438+P62399+P0AG55+P0A7K2); assay: Binding affinity to Staphylococcus aureus ATCC 43300 50S ribosome assessed as dissociation rate constant by SPR analysis; assay type: subcellular
How it was run: (§1)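 The 50S subunit was purified from ATCC 43300 by sucrose cushion, a 7–30% sucrose gradient and PEG precipitation. Compounds at 100 µM in DMSO were photo-crosslinked onto the chip and printed four times each. Ribosome at 200–3200 nM in PBST (pH 7.4, 0.1% Tween 20) was run at 4 °C: association 600 s, then dissociation 360 s, both at 0.5 µL/s. Surface was regenerated with glycine-HCl pH 2.0.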

Staphylococcus aureus [3] = assay: Antibacterial activity against Staphylococcus aureus 144 assessed as inhibition of visible growth incubated for 24 hrs by CLSI protocol based broth microdilution method; assay type: functional
Staphylococcus aureus [4] = assay: Antibacterial activity against Staphylococcus aureus ATCC 29213 assessed as inhibition of visible growth incubated for 24 hrs by CLSI protocol based broth microdilution method; assay type: functional
Staphylococcus aureus [5] = assay: Antibacterial activity against Staphylococcus aureus AD3 assessed as inhibition of visible growth incubated for 24 hrs by CLSI protocol based broth microdilution method; assay type: functional
Staphylococcus aureus [6] = assay: Bactericidal activity against methicillin-resistant Staphylococcus aureus ATCC 43300 assessed as reduction in bacterial growth at 1 to 32 times of MIC measured upto 24 hrs by time kill assay; assay type: functional, organism-based; details: time hrs <=24, TDE = time-dependent effect
How it was run: (§2)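 MRSA was grown in MH broth at 37 °C for 4.5 h and diluted to 1×10^6 CFU/mL. Compound was added at 1, 2, 4, 8, 16 or 32 × MIC; growth control had 0.9% saline only. Cultures were shaken at 37 °C and sampled at 0, 3, 6, 9 and 24 h. Samples were serially diluted in saline and plated on MH agar, with CFU counted after 24 h at 37 °C. Run in triplicate.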

Staphylococcus aureus [7] = assay: Antibacterial activity against methicillin-resistant Staphylococcus aureus ATCC 43300 assessed as reduction in bacterial growth at 4 times of MIC measured at 3 hrs by time kill assay; assay type: functional; how it was run: as §2
[8] = target: T1, Bacterial 70S ribosome (Bacteria); assay: Binding affinity to Staphylococcus aureus ATCC 43300 50S ribosome assessed as association constant by SPR analysis; assay type: subcellular; how it was run: as §1
Staphylococcus aureus [9] = assay: In vivo antibacterial activity against methicillin-resistant Staphylococcus aureus ATCC 43300 infected in ICR/Swiss mouse model of neutropenic thigh infection assessed as reduction in bacterial growth at 20 mg/kg, iv administered 2 hrs after infection and tissue collected after 24 hrs and measured after 24 hrs […]; assay type: functional
How it was run: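 Female ICR/Swiss mice, 6 weeks old, were made neutropenic with ip cyclophosphamide (150 mg/kg at day −4, 100 mg/kg at day −1). Each thigh received about 10^7 CFU/mL MRSA in 0.1 mL. At 2 h, mice got a single iv dose of 20 mg/kg or saline, with 3 mice (6 thighs) per group. At 24 h, thighs were homogenized in iced saline, diluted and plated on MH agar, and CFU counted after 24 h at 37 °C.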

RAW264.7 = assay: Cytotoxicity against mouse RAW264.7 cells assessed as reduction in cell viability at < 40 ug/ml incubated for 16 hrs by MTT assay; details: raw264.7, 16 h
Cytochrome P450 3A4 = Cytochrome P450 3A4 (Homo sapiens, UniProt P08684); assay: Inhibition of CYP3A4 in human liver microsomes using testosterone as substrate incubated for 5 mins followed by NADPH addition and measured after 5 mins by LC/MS/MS analysis
How it was run: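 Final conditions: human liver microsomes 0.2 mg/mL, testosterone 20 μmol/L, 0.1 M Tris pH 7.4, inhibitor at 2.5–80 μM. Plates were preincubated 5 min at 37 °C, then started with NADPH (final 1 mmol/L) and run 5 min. Reaction was stopped with acetonitrile containing loratadine as internal standard, and the supernatant was analysed by LC-MS/MS. IC50 was determined.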

Sequence of Cytochrome P450 3A4 (P08684 whole entry): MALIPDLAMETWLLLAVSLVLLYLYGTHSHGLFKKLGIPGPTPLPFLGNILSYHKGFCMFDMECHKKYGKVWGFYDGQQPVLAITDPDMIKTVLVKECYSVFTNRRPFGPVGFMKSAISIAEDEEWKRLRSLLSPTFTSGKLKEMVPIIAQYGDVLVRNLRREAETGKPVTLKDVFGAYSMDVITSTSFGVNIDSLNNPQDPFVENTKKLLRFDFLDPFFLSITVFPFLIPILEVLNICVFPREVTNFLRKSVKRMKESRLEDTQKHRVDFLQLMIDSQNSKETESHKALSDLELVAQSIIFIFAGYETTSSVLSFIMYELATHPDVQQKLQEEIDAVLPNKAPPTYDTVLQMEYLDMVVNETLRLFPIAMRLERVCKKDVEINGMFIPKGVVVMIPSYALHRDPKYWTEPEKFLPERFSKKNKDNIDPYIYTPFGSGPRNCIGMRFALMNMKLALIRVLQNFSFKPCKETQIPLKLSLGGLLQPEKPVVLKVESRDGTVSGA

Compound	MIC (Staphylococcus aureus [1]) [µg/mL]	Kdiss [2]	MIC (Staphylococcus aureus [3]) [µg/mL]	MIC (Staphylococcus aureus [4]) [µg/mL]	MIC (Staphylococcus aureus [5]) [µg/mL]	Activity (Staphylococcus aureus [6])	log10CFU/ml (Staphylococcus aureus [7])	Activity (Staphylococcus aureus [7]) [log10CFU/ml]	Ka [8]	Activity (Staphylococcus aureus [9]) [log10CFU/g]	Activity (RAW264.7)	IC50 (Cytochrome P450 3A4) [µM]
C=C[C@]1(C)C[C@@H](OC(=O)CSc2nc(N)n(C(=O)c3cccc(C)c3)n2)[C@]2(C)[C@H](C)CC[C@]3(CCC(=O)[C@H]32)[C@@H](C)[C@@H]1O	0.25 (≈ 0.42 µM)	8.79 10^-6M	0.5 (≈ 0.841 µM)	0.5 (≈ 0.841 µM)	0.5 (≈ 0.841 µM)	–	–	–	–	–	–	–
C=C[C@]1(C)C[C@@H](OC(=O)CSc2nc(N)n(C(=O)c3cccc(Cl)c3)n2)[C@]2(C)[C@H](C)CC[C@]3(CCC(=O)[C@H]32)[C@@H](C)[C@@H]1O	0.25 (≈ 0.406 µM)	4.94 10^-7M	0.5 (≈ 0.813 µM)	0.25 (≈ 0.406 µM)	0.25 (≈ 0.406 µM)	Tde	-1.23	–	–	–	–	–
C=C[C@]1(C)C[C@@H](OC(=O)CSc2nc(N)n(C(=O)c3ccc(C(F)(F)F)cc3)n2)[C@]2(C)[C@H](C)CC[C@]3(CCC(=O)[C@H]32)[C@@H](C)[C@@H]1O	1 (≈ 1.54 µM)	–	1 (≈ 1.54 µM)	1 (≈ 1.54 µM)	1 (≈ 1.54 µM)	–	–	–	–	–	–	–
C=C[C@]1(C)C[C@@H](OC(=O)CSc2nc(N)n(C(=O)c3ccc(Cl)cc3)n2)[C@]2(C)[C@H](C)CC[C@]3(CCC(=O)[C@H]32)[C@@H](C)[C@@H]1O	0.5 (≈ 0.813 µM)	–	1 (≈ 1.63 µM)	1 (≈ 1.63 µM)	1 (≈ 1.63 µM)	–	–	–	–	–	–	–
C=C[C@]1(C)C[C@@H](OC(=O)CSc2nc(N)n(C(=O)c3ccc(OC)cc3)n2)[C@]2(C)[C@H](C)CC[C@]3(CCC(=O)[C@H]32)[C@@H](C)[C@@H]1O	0.25 (≈ 0.409 µM)	2.22 10^-7M	0.5 (≈ 0.819 µM)	0.25 (≈ 0.409 µM)	0.25 (≈ 0.409 µM)	Tde	–	-2.42	–	–	–	–
C=C[C@]1(C)C[C@@H](OC(=O)CSc2nc(N)n(C(=O)c3c(F)cccc3Cl)n2)[C@]2(C)[C@H](C)CC[C@]3(CCC(=O)[C@H]32)[C@@H](C)[C@@H]1O	1 (≈ 1.58 µM)	–	2 (≈ 3.16 µM)	2 (≈ 3.16 µM)	2 (≈ 3.16 µM)	–	–	–	–	–	–	–
C=C[C@]1(C)C[C@@H](OC(=O)CSc2nc(N)n(C(=O)c3ccc(F)cc3)n2)[C@]2(C)[C@H](C)CC[C@]3(CCC(=O)[C@H]32)[C@@H](C)[C@@H]1O	0.5 (≈ 0.835 µM)	–	1 (≈ 1.67 µM)	1 (≈ 1.67 µM)	1 (≈ 1.67 µM)	–	–	–	–	–	–	–
C=C[C@]1(C)C[C@@H](OC(=O)CSc2nc(N)n[nH]2)[C@]2(C)[C@H](C)CC[C@]3(CCC(=O)[C@H]32)[C@@H](C)[C@@H]1O	1 (≈ 2.1 µM)	–	2 (≈ 4.2 µM)	1 (≈ 2.1 µM)	1 (≈ 2.1 µM)	–	–	–	–	–	–	–
C=C[C@]1(C)C[C@@H](OC(=O)CSc2nc(N)n(C(=O)c3c(F)c(F)c(F)c(F)c3F)n2)[C@]2(C)[C@H](C)CC[C@]3(CCC(=O)[C@H]32)[C@@H](C)[C@@H]1O	1 (≈ 1.49 µM)	–	2 (≈ 2.98 µM)	2 (≈ 2.98 µM)	1 (≈ 1.49 µM)	–	–	–	–	–	–	–
C=C[C@]1(C)C[C@@H](OC(=O)CSc2nc(N)n(C(=O)c3ccc(OC(F)(F)F)cc3)n2)[C@]2(C)[C@H](C)CC[C@]3(CCC(=O)[C@H]32)[C@@H](C)[C@@H]1O	1 (≈ 1.5 µM)	–	2 (≈ 3.01 µM)	2 (≈ 3.01 µM)	1 (≈ 1.5 µM)	–	–	–	–	–	–	–
C=C[C@]1(C)C[C@@H](OC(=O)CSc2nc(N)n(C(=O)c3ccccc3F)n2)[C@]2(C)[C@H](C)CC[C@]3(CCC(=O)[C@H]32)[C@@H](C)[C@@H]1O	1 (≈ 1.67 µM)	–	4 (≈ 6.68 µM)	2 (≈ 3.34 µM)	2 (≈ 3.34 µM)	–	–	–	–	–	–	–
C=C[C@]1(C)C[C@@H](OC(=O)CSc2nc(N)n(C(=O)c3cccc(F)c3)n2)[C@]2(C)[C@H](C)CC[C@]3(CCC(=O)[C@H]32)[C@@H](C)[C@@H]1O	0.25 (≈ 0.418 µM)	2.21 10^-5M	1 (≈ 1.67 µM)	0.5 (≈ 0.835 µM)	0.5 (≈ 0.835 µM)	Tde	–	-1.26	5.4 10^2/Ms	–	–	–
C=C[C@]1(C)C[C@@H](OC(=O)CSc2nc(N)n(C(=O)c3ccccc3OC)n2)[C@]2(C)[C@H](C)CC[C@]3(CCC(=O)[C@H]32)[C@@H](C)[C@@H]1O	1 (≈ 1.64 µM)	–	1 (≈ 1.64 µM)	1 (≈ 1.64 µM)	1 (≈ 1.64 µM)	–	–	–	–	–	–	–
C=C[C@]1(C)C[C@@H](OC(=O)CSc2nc(N)n(C(=O)c3ccc(F)cc3Cl)n2)[C@]2(C)[C@H](C)CC[C@]3(CCC(=O)[C@H]32)[C@@H](C)[C@@H]1O	1 (≈ 1.58 µM)	–	1 (≈ 1.58 µM)	1 (≈ 1.58 µM)	0.5 (≈ 0.79 µM)	–	–	–	–	–	–	–
C=C[C@]1(C)C[C@@H](OC(=O)CSc2nc(N)n(C(=O)c3ccccc3Cl)n2)[C@]2(C)[C@H](C)CC[C@]3(CCC(=O)[C@H]32)[C@@H](C)[C@@H]1O	0.5 (≈ 0.813 µM)	–	1 (≈ 1.63 µM)	0.5 (≈ 0.813 µM)	0.5 (≈ 0.813 µM)	–	–	–	–	–	–	–
C=C[C@]1(C)C[C@@H](OC(=O)CSCCN(CC)CC)[C@]2(C)[C@H](C)CC[C@]3(CCC(=O)[C@H]32)[C@@H](C)[C@@H]1O [TIAMULIN]	0.5 (≈ 1.01 µM)	–	1 (≈ 2.03 µM)	1 (≈ 2.03 µM)	1 (≈ 2.03 µM)	–	–	–	–	0.91	–	–
C=C[C@]1(C)C[C@@H](OC(=O)CSc2nc(N)n(C(=O)c3ccccc3C(F)(F)F)n2)[C@]2(C)[C@H](C)CC[C@]3(CCC(=O)[C@H]32)[C@@H](C)[C@@H]1O	2 (≈ 3.08 µM)	–	4 (≈ 6.17 µM)	4 (≈ 6.17 µM)	4 (≈ 6.17 µM)	–	–	–	–	–	–	–
C=C[C@]1(C)C[C@@H](OC(=O)CSc2nc(N)n(C(=O)c3ccccc3C)n2)[C@]2(C)[C@H](C)CC[C@]3(CCC(=O)[C@H]32)[C@@H](C)[C@@H]1O	0.5 (≈ 0.841 µM)	–	1 (≈ 1.68 µM)	1 (≈ 1.68 µM)	1 (≈ 1.68 µM)	–	–	–	–	–	–	–
C=C[C@]1(C)C[C@@H](OC(=O)CSc2nc(N)n(C(=O)c3cccc(OC)c3)n2)[C@]2(C)[C@H](C)CC[C@]3(CCC(=O)[C@H]32)[C@@H](C)[C@@H]1O	0.25 (≈ 0.409 µM)	–	0.5 (≈ 0.819 µM)	0.5 (≈ 0.819 µM)	0.5 (≈ 0.819 µM)	–	–	–	–	–	–	–
C=C[C@]1(C)C[C@@H](OC(=O)CSc2nc(N)n(C(=O)c3ccccc3)n2)[C@]2(C)[C@H](C)CC[C@]3(CCC(=O)[C@H]32)[C@@H](C)[C@@H]1O	0.25 (≈ 0.43 µM)	2.7 10^-4M	2 (≈ 3.44 µM)	1 (≈ 1.72 µM)	1 (≈ 1.72 µM)	–	–	–	–	–	–	–
C=C[C@]1(C)C[C@@H](OC(=O)CSc2nc(N)n(C(=O)c3ccc(C)cc3)n2)[C@]2(C)[C@H](C)CC[C@]3(CCC(=O)[C@H]32)[C@@H](C)[C@@H]1O	0.125 (≈ 0.21 µM)	2.2 10^-4M	0.125 (≈ 0.21 µM)	0.125 (≈ 0.21 µM)	0.125 (≈ 0.21 µM)	Tde	–	-1.95	4.16 10^2/Ms	1.89	Non-Toxic	3.95
C=C[C@]1(C)C[C@@H](OC(=O)CSc2nc(N)n(C(=O)c3cc(Cl)cc(Cl)c3)n2)[C@]2(C)[C@H](C)CC[C@]3(CCC(=O)[C@H]32)[C@@H](C)[C@@H]1O	1 (≈ 1.54 µM)	–	1 (≈ 1.54 µM)	1 (≈ 1.54 µM)	0.5 (≈ 0.77 µM)	–	–	–	–	–	–	–
